According to ChEMBL document CHEMBL4513216, “Probing the Open Global Health Chemical Diversity Library for Multistage-Active Starting Points for Next-Generation Antimalarials” (ACS Infect Dis, 2020):

Assay: Toxicity liver stage against HepG2, at 10uM
Format: cell-based
Parameters: test concentration 10 uM, cell line HepG2-A16-CD81EGFP
Conditions: human, HepG2-A16-CD81EGFP cells; read-out: INHIBITION
Procedure, shortened: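 Uninfected HepG2-A16-CD81EGFP cells, 3 × 10^3 per well, 1536-well, plated on prespotted compound at 10 μM final, parasite-free screening media added to match infected plates; puromycin 10 μM positive, DMSO 0.5% negative; run in parallel with 48 h PbLuc assay at 37 °C, 5% CO2; viability by CellTiter-Glo luminescence, normalized to controls.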

Cc1nn(C(=O)c2cccnc2)c(C)c1C
cytotoxicity at 10 µM: -8.62%

CNC(=O)NC(=O)C(NCc1cccs1)c1ccccc1 (stereo not drawn)
cytotoxicity at 10 µM: 6.75%

Cc1cc(=O)[nH]c(-n2nc(-c3ccccc3)cc2N)n1
cytotoxicity at 10 µM: 5.71%

c1ccc2c(Cc3nnc([C@H]4CCNC4)o3)c[nH]c2c1
cytotoxicity at 10 µM: -0.762%

CCN1Cc2cc3c(cc2NCCC1=O)OCO3
cytotoxicity at 10 µM: -7.44%

Cc1ncc(CNC(C)(C)CO)c2cc(C(=O)c3ccc(Br)cc3)oc12
cytotoxicity at 10 µM: 12.7%

COCC(=O)N1CCC2(CCC2NS(=O)(=O)c2ccccc2)CC1 (stereo not drawn)
cytotoxicity at 10 µM: 0.073%

O=C(c1ccc[nH]1)N1C[C@H](OCc2ccccn2)[C@H]2COC[C@H]21
cytotoxicity at 10 µM: 0.238%

CC(C)Nc1nc(N2CCCC2)nc2c1CN(c1ncc(F)cn1)CC2
cytotoxicity at 10 µM: 13.5%

O=C(c1ccnnc1)N1CC[C@H](OCC2CC2)[C@@H]1Cc1ccncc1
cytotoxicity at 10 µM: -1.43%

CC(C)NC(=O)[C@@H](NC(=O)N1CCN(c2ccc(Cl)cc2)CC1)C(C)C
cytotoxicity at 10 µM: 34.9%

CCCN1CCN(C(=O)Cn2nc(C(F)(F)F)c(Br)c2C2CC2)CC1
cytotoxicity at 10 µM: 2.2%

CCn1ncc(-c2cc(C(F)F)nc3sc(C(N)=O)c(N)c23)c1C
cytotoxicity at 10 µM: 10.3%

Cc1c(Cl)cccc1NC(=O)N1CCN(Cc2ccccn2)CC1
cytotoxicity at 10 µM: -5.55%

CSc1ccc(-c2noc(CN(CC(C)C)CC(C)C)n2)cc1
cytotoxicity at 10 µM: -3.7%

Cc1ccc([C@]2(O)CC[C@H]3CN(Cc4ccncc4)C[C@H]32)nc1
cytotoxicity at 10 µM: -31.5%

CC(=O)N1C[C@@H](c2ccsc2)[C@@H]2CN(Cc3ccccc3C)CC[C@@H]21
cytotoxicity at 10 µM: -5%

N#Cc1ccccc1OCCN1CCN(C(=O)C2CCCC2)CC1
cytotoxicity at 10 µM: -52.1%

N#Cc1ncn(Cc2c(F)cccc2Cl)n1
cytotoxicity at 10 µM: -3.94%

O=C(NCCn1ccnc1)C1COCC(=O)N1Cc1ccccc1 (stereo not drawn)
cytotoxicity at 10 µM: 8.19%

N#CCCN(CC(=O)Nc1ccc(Br)cc1Cl)Cc1cccnc1
cytotoxicity at 10 µM: 11%

N#Cc1cc(F)ccc1NCC1CCN(S(=O)(=O)C(F)F)CC1
cytotoxicity at 10 µM: 18.4%

CC(CNC1CCN(c2ccccn2)CC1)Oc1ccc(F)cc1 (stereo not drawn)
cytotoxicity at 10 µM: 7.43%

CCNC(=O)C(C)NC(=O)Nc1ccccc1SC(F)(F)F (stereo not drawn)
cytotoxicity at 10 µM: -9.5%

COc1ccc(CNCc2c(C)nc3sc(C)cn23)c(OC)c1OC
cytotoxicity at 10 µM: -1.99%

COc1cc(C)sc1C(=O)NCCC(=O)N(C)Cc1ccccc1
cytotoxicity at 10 µM: -8.78%

N#Cc1c(F)cccc1Nc1cnn(CC(N)=O)c1
cytotoxicity at 10 µM: 6.25%

CCc1ccc(C2CCCN2C(=O)Cc2ccc(NC(C)=O)cc2)o1 (stereo not drawn)
cytotoxicity at 10 µM: -0.557%

Cc1cccn2c(=O)cc(CN3CCCC3Cn3cccn3)nc12 (stereo not drawn)
cytotoxicity at 10 µM: -4.55%

COCc1nc2cc(NCc3sc(C)nc3C)ccc2o1
cytotoxicity at 10 µM: 29.1%

CNS(=O)(=O)c1cccc(C(C)NCc2ccc(F)cc2F)c1 (stereo not drawn)
cytotoxicity at 10 µM: 12.8%

Cc1ccc(C(=O)CN2C(=O)c3ccccc3CS2(=O)=O)c(C)c1
cytotoxicity at 10 µM: 17.6%

CN(Cc1ccc(N(C)C)cc1)C(=O)CS(=O)(=O)c1ccc(Cl)cc1
cytotoxicity at 10 µM: 22.2%

COc1ncccc1C(=O)NC1(c2cccc(F)c2)CCOCC1
cytotoxicity at 10 µM: 10.9%

CN(Cc1ccc(Cl)s1)C(=O)Cn1nc(-c2ccc(F)cc2)oc1=O
cytotoxicity at 10 µM: -20.4%

COc1cccc(N2CCN(CCC(=O)NC3CCCCC3)CC2)c1
cytotoxicity at 10 µM: -5.64%

CCOC(C)C(=O)Nc1ccc(Sc2nncn2C)c(Cl)c1 (stereo not drawn)
cytotoxicity at 10 µM: -1.37%

c1ccc(-n2nnnc2NCc2ccc3c(c2)OCO3)cc1
cytotoxicity at 10 µM: 29.5%

CC(Nc1cnn(C)c(=O)c1Cl)c1ccc(F)cc1 (stereo not drawn)
cytotoxicity at 10 µM: 20.7%

CS(=O)(=O)c1cccc(C(=O)NCc2nc3cc(F)ccc3[nH]2)c1
cytotoxicity at 10 µM: 12.2%

CNC(=O)CN1CCC(OCc2ccc(Cl)c(Cl)c2)CC1
cytotoxicity at 10 µM: -14.4%

CCCc1noc(CN2CCOCC2C)n1 (stereo not drawn)
cytotoxicity at 10 µM: 6.3%

Cc1oc(-c2ccsc2)nc1CN1CCCC(c2ccnn2C)C1 (stereo not drawn)
cytotoxicity at 10 µM: 10.7%

CCC(C)NC(=O)c1cccc(CNCc2csc(C(C)C)n2)c1 (stereo not drawn)
cytotoxicity at 10 µM: 9.48%

O=C(CN(CC(O)c1ccc(F)cc1)C1CC1)NCc1cccs1 (stereo not drawn)
cytotoxicity at 10 µM: 0.0428%

CCNC(=O)N(C)C1CCCc2nc(C)sc21 (stereo not drawn)
cytotoxicity at 10 µM: 12.2%

CCC(CCO)NS(=O)(=O)c1ccc(Br)cn1 (stereo not drawn)
cytotoxicity at 10 µM: 6.62%

Cc1csc(C2(NCc3nc(-c4ccco4)oc3C)CCCC2)n1
cytotoxicity at 10 µM: 7.2%

O=C(Cc1ccccc1F)NCC1CCN(CCN2CCOCC2)C1 (stereo not drawn)
cytotoxicity at 10 µM: -47%

CC(CCN(C)C)NC(=O)c1cccc(C(F)(F)F)c1F (stereo not drawn)
cytotoxicity at 10 µM: -52.6%

Cc1csc([C@H]2C[C@@H]3CCN(Cc4cc(C)on4)C[C@H]3O2)n1
cytotoxicity at 10 µM: -99.4%

Cn1ccnc1CN1CCC2(COCCN(S(=O)(=O)C3CC3)C2)C1 (stereo not drawn)
cytotoxicity at 10 µM: 12.7%

CCC1=NC2(CCC(C(=O)Nc3ccc(C)nc3)CC2)C(=O)N1C (stereo not drawn)
cytotoxicity at 10 µM: 8.79%

CC(=O)N1CCc2nc(-c3ccc(F)cc3)nc(NC(C)C)c2CC1
cytotoxicity at 10 µM: -114%

CCN(CC)C1CCN(c2ncnc3c2CCN(C(=O)C2CC2)C3)C1 (stereo not drawn)
cytotoxicity at 10 µM: 1.52%

COc1ccc2cc(C3CN(C(=O)CN4CCCC4)CCO3)ccc2c1 (stereo not drawn)
cytotoxicity at 10 µM: -6.88%

CC(C)c1cc(N2CC[C@H](F)C2)n2nccc2n1
cytotoxicity at 10 µM: -2.56%

Cc1ncsc1C(=O)N1CC[C@@]2(O)CCN(C(=O)N3CCCC3)C[C@H]2C1
cytotoxicity at 10 µM: -14.2%

CN(CCCc1cnn(C)c1)Cc1cc2n(n1)CCCN(C)C2
cytotoxicity at 10 µM: -0.857%

CCCn1cc(-c2cc(-c3cc(CC)n[nH]3)c(C#N)c(N)n2)c(C)n1
cytotoxicity at 10 µM: -6.7%

Cc1cc2ccccc2n1CCC(=O)N1CCCC2(CC1)CNC(=O)O2 (stereo not drawn)
cytotoxicity at 10 µM: 3.5%

CCn1cc(CN2CCC(C3CCN(C)CC3)CC2)cc1C#N
cytotoxicity at 10 µM: -0.0399%

O=C1CC2(CCN(c3nccc(-c4cc(C(=O)O)ccn4)n3)CC2)CN1
cytotoxicity at 10 µM: 2.16%

CCN1CC(NC(=O)Nc2nc(C)n(C(C)C)n2)CC1=O (stereo not drawn)
cytotoxicity at 10 µM: -5.58%

C[C@@H]1CCC[C@H](C)N1CC(=O)N1CCc2[nH]c(-c3ccccc3)nc2C1
cytotoxicity at 10 µM: 4.02%

N#Cc1ccnc(N2CCC(NCCN3CCOCC3)CC2)c1
cytotoxicity at 10 µM: -43.4%

CCCn1cc(NC(=O)c2cccc(CN3CC[C@H](O)C3)c2)nn1
cytotoxicity at 10 µM: -12.2%

Cc1c(CN2CCc3[nH]cnc3C2C2CC2)[nH]c2ccc(F)cc12 (stereo not drawn)
cytotoxicity at 10 µM: 10.8%

CSc1nnc(CC2CCN(C(=O)Cc3ccncc3)CC2)n1C
cytotoxicity at 10 µM: -46.7%

CC(C)N1CC2(CCCN(c3ccnc4ccccc34)C2)CCC1=O (stereo not drawn)
cytotoxicity at 10 µM: 8.62%

O=C1CN(Cc2cn(C3CCN(C4CSCCSC4)CC3)nn2)CCN1
cytotoxicity at 10 µM: -48.8%

Cc1ccc(-c2nn(-c3cccc(F)c3)cc2CN(C)CCO)o1
cytotoxicity at 10 µM: 11.6%

Cc1nc(N2CCCOC(Cn3cccn3)C2)c2sccc2n1 (stereo not drawn)
cytotoxicity at 10 µM: 35.5%

Cc1ccccc1N1CC(C)N(C(=O)CCn2cccn2)CC1=O (stereo not drawn)
cytotoxicity at 10 µM: 10.1%

COc1ccc(C)cc1-n1cnnc1CC1CCNCC1
cytotoxicity at 10 µM: -11.4%

CC(=O)NCCC1CCN(c2nc(C(C)(C)C)nc3c2cnn3C)CC1
cytotoxicity at 10 µM: -0.891%

Cc1ccccc1S(=O)(=O)N1CCc2c(ncnc2N(C)C)C1
cytotoxicity at 10 µM: -16.6%

CCn1cc(CN2CCCC3(CCC(=O)N(CCC(C)C)C3)C2)cn1 (stereo not drawn)
cytotoxicity at 10 µM: -4.73%

CN(C(=O)c1cccc(NCc2cccs2)c1)C(C1CC1)C1CC1
cytotoxicity at 10 µM: 8.41%

CCCN1CCC(NC(=O)c2csc(C)c2C)CC1
cytotoxicity at 10 µM: -137%

CC(Nc1ncnc2c1CCNC2)c1ccc(C(C)(C)C)cc1 (stereo not drawn)
cytotoxicity at 10 µM: 28%

Cc1ccc(-c2cn[nH]c2C2CCCN(c3ccnc(C)n3)C2)cc1 (stereo not drawn)
cytotoxicity at 10 µM: -1.78%

C[C@@H]1CN(C(=O)CCCN2CCOCC2)CC[C@@]1(O)C1CCC1
cytotoxicity at 10 µM: -2.95%

c1ccc(Oc2cccc(OC34CCCN(CC3)C4)c2)cc1 (stereo not drawn)
cytotoxicity at 10 µM: 0.681%

Cc1cnc(NCC(C)(C)N2CCOCC2)nc1
cytotoxicity at 10 µM: 5.68%

CNc1cc(C(=O)N2CCCCC2CCn2ccnc2C)ccn1 (stereo not drawn)
cytotoxicity at 10 µM: 1.85%

N#Cc1cc2c(nc1SCc1cc(O)nc(O)n1)CCCCC2
cytotoxicity at 10 µM: 4.97%

c1cnn(CC2CN(Cc3csc(C4CCCCC4)n3)CCO2)c1 (stereo not drawn)
cytotoxicity at 10 µM: -6.37%

N#Cc1cccc(CN2CCN(Cc3cscn3)CC2)c1
cytotoxicity at 10 µM: 1.16%

Clc1ccc2cccnc2c1CN1CCCC1Cn1cncn1 (stereo not drawn)
cytotoxicity at 10 µM: 3.91%

Cc1cc(CN2CCCC2c2noc(C3CC3)n2)c2ccccc2n1 (stereo not drawn)
cytotoxicity at 10 µM: 49.5%

CC(C)c1ncc2c(n1)CN(Cc1nc(-c3cccs3)no1)CC2
cytotoxicity at 10 µM: -7.91%

Cc1csc(NC(=O)CN2CCC(c3ccnn3CCO)CC2)n1
cytotoxicity at 10 µM: 5.03%

CC(=O)N1CCCN(CC(C)(O)c2cccc(C(F)(F)F)c2)CC1 (stereo not drawn)
cytotoxicity at 10 µM: -10.3%

CN(CC(=O)NC(Cc1ccsc1)c1cccnc1)Cc1cccnc1 (stereo not drawn)
cytotoxicity at 10 µM: -4.04%

CC(C)NC(=O)[C@@H]1CC[C@@H]2[C@@H](CCN2Cc2cn(C)c3ccccc23)O1
cytotoxicity at 10 µM: 9.49%

COc1cccc(CN2CCC3(CC2)CCN(c2ncc(C)cn2)C3)c1
cytotoxicity at 10 µM: -3.55%

Cc1nc(CN2CCC3(CCN(C(=O)c4ccoc4C)CC3)C2)cs1
cytotoxicity at 10 µM: -5.19%

COc1cccc(-c2noc(C3CCN(Cc4ccc(C)cc4)C3)n2)c1 (stereo not drawn)
cytotoxicity at 10 µM: -5.89%

O=C(c1ccc(F)cc1)N1CC[C@H]2[C@H]1CCN2CC1CCOCC1
cytotoxicity at 10 µM: -76.4%

CC(C)OCc1ncn2c1CN(CC1CC1)CCC2
cytotoxicity at 10 µM: -68.9%

Cc1noc(C)c1CN1CCC2(CC1)NC(=O)CC2c1ccccc1 (stereo not drawn)
cytotoxicity at 10 µM: -109%

Cc1cccc(CN2CCC3(CCCN(Cc4cnn(C)c4)C3)C2)n1 (stereo not drawn)
cytotoxicity at 10 µM: -113%

Cc1ccsc1CN1CCn2c(COc3cccnc3)cnc2C1C (stereo not drawn)
cytotoxicity at 10 µM: -99.4%

Cn1cc(CN2CCCC23CCN(C(=O)c2cccn2C)CC3)cn1
cytotoxicity at 10 µM: 2.88%

Cc1ccc(CN2C[C@@H]3C[C@H](C(=O)Nc4cccnc4)[C@H](C2)O3)cc1
cytotoxicity at 10 µM: -83.8%

CC1(C)CC(n2cc3nc(N4CCCC4)[nH]cc-3c2=O)CC(C)(C)N1
cytotoxicity at 10 µM: 9.46%

CC1(C)[C@@H]2CC=C(CN3CCCn4nc(C(=O)O)cc4C3)[C@H]1C2
cytotoxicity at 10 µM: -40.8%
